Results on 21 molecules are retold here after ChEMBL document CHEMBL1133563, “Development of new hydroxamate matrix metalloproteinase inhibitors derived from functionalized 4-aminoprolines” (J Med Chem, 2000).

The target of one data set is T1, Matrilysin (Homo sapiens, UniProt P09237).
T1 sequence (P09237 whole entry): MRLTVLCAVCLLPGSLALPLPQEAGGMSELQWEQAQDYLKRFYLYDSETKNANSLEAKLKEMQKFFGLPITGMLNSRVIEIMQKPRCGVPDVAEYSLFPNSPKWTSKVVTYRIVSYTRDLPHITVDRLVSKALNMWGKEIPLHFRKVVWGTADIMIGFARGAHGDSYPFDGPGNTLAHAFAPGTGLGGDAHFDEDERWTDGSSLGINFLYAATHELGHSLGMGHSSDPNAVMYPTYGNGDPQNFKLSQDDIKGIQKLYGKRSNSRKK
The experiment in a line: In vitro inhibitory activity against matrix metalloprotease-7 (matrilysin, MMP-7). In short, it runs like this:
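Human recombinant truncated enzymes, final MMP-1 8 nM, MMP-3 16 nM, MMP-7 2 nM. Quenched-fluorescence assay with Mca-Pro-Leu-Gly-Leu-Dpa-Ala-Arg-NH₂ (4 µM) in 50 mM Tris pH 7.5, 0.2 M NaCl, 5 mM CaCl₂, 0.02% Brij-35 at 25 °C. Fluorescence (ex 328/em 393 nm) read kinetically for 30 min.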

The target of data set [1] is T2, Stromelysin-1 (Homo sapiens, UniProt P08254). The experiment in a line: In vitro inhibitory activity against matrix metalloprotease -3 (stromelysin).
The next data set addresses T3, Interstitial collagenase (Homo sapiens, UniProt P03956).
T3 sequence (P03956 whole entry): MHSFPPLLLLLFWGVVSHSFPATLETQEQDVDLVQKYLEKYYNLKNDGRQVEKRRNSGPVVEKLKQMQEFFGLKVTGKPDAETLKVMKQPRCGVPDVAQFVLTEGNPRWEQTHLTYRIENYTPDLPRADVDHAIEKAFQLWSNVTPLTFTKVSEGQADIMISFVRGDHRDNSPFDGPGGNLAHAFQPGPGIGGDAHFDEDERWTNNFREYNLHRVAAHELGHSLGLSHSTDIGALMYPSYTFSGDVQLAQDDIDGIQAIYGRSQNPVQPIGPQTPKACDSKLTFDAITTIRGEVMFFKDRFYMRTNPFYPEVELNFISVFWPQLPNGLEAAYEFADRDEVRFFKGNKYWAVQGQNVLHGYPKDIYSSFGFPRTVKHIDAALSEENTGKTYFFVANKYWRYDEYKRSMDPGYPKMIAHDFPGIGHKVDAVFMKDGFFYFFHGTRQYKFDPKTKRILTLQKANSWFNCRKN
Nature of the data set: In vitro inhibitory activity against matrix metalloprotease -1 (collagenase-1).

For data set [2], the target named is T4, Collagenase 3 (Homo sapiens, UniProt P45452).
The target of data set [3] is 72 kDa type IV collagenase (Homo sapiens, UniProt P08253). Nature of the data set: In vitro inhibitory activity against matrix metalloprotease -2 (gelatinase-A).
In data set [4] the target is T4, Collagenase 3. The experiment in a line: In vitro inhibitory activity against human recombinant matrix metalloprotease-13 (collagenase-3).
The species named for another data set is Rattus norvegicus. Nature of the data set: Time over 100 ng/ml in fasted rats. The conditions noted are these: in vivo.
Data set [5] deals with T4, Collagenase 3. This is another data set of the same source.
Data set [6] concerns the target T2, Stromelysin-1. Nature of the data set: Inhibition of matrix metalloprotease-3 (stromelysin). In short, it runs like this:
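Human recombinant truncated MMP-3 (E. coli-expressed), 16 nM final, with fluorogenic substrate Mca-Pro-Leu-Gly-Leu-Dpa-Ala-Arg-NH₂ at 4 µM, 25 °C, in 50 mM Tris pH 7.5, 0.2 M NaCl, 5 mM CaCl₂, 0.02% Brij-35.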

Data set [7] in a line: Compound demonstarted an oral bioavailability of […]% with the half-life time as given in rats. It is filed as ADME, organism-based. The settings on record: rat, in vivo.
Data set [8] can be described thus: Oral bioavailability measured by the ratio of […] area under concentration. The settings on record: rat, in vivo. It is filed as ADME, organism-based. The method in brief: (§1)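 Single-compound study in male Sprague-Dawley rats, dosed intravenously and orally in a parallel-group design. Parameters were derived from mean plasma concentration-time profiles.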

Data set [9] in a line: Mean (%CV) PK parameters for CL(mL/min/kg). The conditions noted are these: rat, in vivo. The class given is ADME, organism-based. In short, it runs like this:
as §1

The nature of data set [10]: Pharmacokinetic half time was determined intravenously in rats. It is filed as ADME, organism-based. The conditions noted are these: rat, in vivo, iv. In short, it runs like this:
as §1

The nature of data set [11]: Mean (%CV) PK parameters for Vdss(mL/kg). The class given is ADME, organism-based. The conditions noted are these: rat, in vivo; read-out: Vdss. The method in brief:
as §1

Sequence of 72 kDa type IV collagenase (P08253 whole entry): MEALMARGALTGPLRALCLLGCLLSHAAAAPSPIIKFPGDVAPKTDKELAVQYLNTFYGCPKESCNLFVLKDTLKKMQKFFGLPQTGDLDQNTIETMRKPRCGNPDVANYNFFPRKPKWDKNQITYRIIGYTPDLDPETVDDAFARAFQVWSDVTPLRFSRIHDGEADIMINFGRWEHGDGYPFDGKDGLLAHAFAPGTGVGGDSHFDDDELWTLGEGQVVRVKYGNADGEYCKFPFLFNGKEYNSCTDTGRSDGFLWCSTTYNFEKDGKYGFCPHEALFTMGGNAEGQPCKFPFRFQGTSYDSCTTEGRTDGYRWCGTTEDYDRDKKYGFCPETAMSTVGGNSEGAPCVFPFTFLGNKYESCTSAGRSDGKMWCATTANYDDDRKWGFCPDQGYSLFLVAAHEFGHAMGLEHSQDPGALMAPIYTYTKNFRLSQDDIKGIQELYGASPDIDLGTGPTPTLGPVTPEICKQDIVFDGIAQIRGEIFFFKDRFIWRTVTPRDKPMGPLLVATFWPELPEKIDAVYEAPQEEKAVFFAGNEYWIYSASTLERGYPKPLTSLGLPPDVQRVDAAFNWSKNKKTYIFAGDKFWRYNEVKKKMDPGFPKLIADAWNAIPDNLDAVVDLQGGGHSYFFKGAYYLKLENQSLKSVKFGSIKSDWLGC
T2 sequence (P08254 whole entry): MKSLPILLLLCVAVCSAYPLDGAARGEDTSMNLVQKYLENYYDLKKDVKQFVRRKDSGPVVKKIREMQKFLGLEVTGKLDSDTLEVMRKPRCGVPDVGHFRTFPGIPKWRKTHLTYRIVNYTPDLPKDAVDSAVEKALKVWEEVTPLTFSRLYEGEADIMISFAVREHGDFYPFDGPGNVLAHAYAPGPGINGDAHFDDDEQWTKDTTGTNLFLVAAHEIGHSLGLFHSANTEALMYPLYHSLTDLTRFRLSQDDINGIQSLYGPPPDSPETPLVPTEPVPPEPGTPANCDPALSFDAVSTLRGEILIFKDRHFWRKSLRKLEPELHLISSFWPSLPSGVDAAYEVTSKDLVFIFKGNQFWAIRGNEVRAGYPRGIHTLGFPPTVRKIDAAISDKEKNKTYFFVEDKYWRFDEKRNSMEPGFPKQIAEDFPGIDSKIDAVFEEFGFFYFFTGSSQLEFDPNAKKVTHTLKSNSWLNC

As for `CCCCOc1ccc(S(=O)(=O)N2C[C@@H](N3CCS(=O)(=O)CC3)C[C@@H]2C(=O)NO)cc1`, the IC50 (as a rule, the concentration needed to halve the response being measured) on Matrilysin is 3.4 µM; against Stromelysin-1 [1], 0.012 µM; on Interstitial collagenase it was > 1 µM; against Collagenase 3 [2], 0.0009 µM; in data set [3], 0.007 µM.
Regarding `COc1ccc(S(=O)(=O)N2C[C@@H](NS(C)(=O)=O)C[C@@H]2C(=O)NO)cc1`, the IC50 amounted to 2.7 µM on Matrilysin; 0.002 µM on Collagenase 3 [4]; 0.042 µM against Stromelysin-1 [1]; 0.26 µM against Interstitial collagenase; 0.002 µM in data set [3].
For `CCCCOc1ccc(S(=O)(=O)N2C[C@@H](N3C(=O)NC(SC)C3=O)C[C@@H]2C(=O)NO)cc1` (some centres undefined), the IC50 is 0.85 µM against Matrilysin; < 0.0005 µM at Collagenase 3 [4]; 0.042 µM at Stromelysin-1 [1]; 0.75 µM on Interstitial collagenase; 0.049 µM in data set [3].
As to `CCCOc1ccc(S(=O)(=O)N2C[C@@H](N3CCOCC3)C[C@@H]2C(=O)NO)cc1`, the IC50 came out at 16.5 µM at Matrilysin, 0.001 µM at Collagenase 3 [4], 0.007 µM against Stromelysin-1 [1] and 0.49 µM against Interstitial collagenase. In addition, the “Time over 100ng/ml” value in the data set filed under Rattus norvegicus worked out at 4.5 h.
Consider `CCCCOc1ccc(S(=O)(=O)N2C[C@@H](N3C(=O)CN(CCC)C3=O)C[C@@H]2C(=O)NO)cc1`, for which the IC50 was 1.2 µM against Matrilysin; 0.0003 µM on Collagenase 3 [4]; 0.01 µM against Stromelysin-1 [1]; 0.57 µM on Interstitial collagenase; 0.0004 µM in data set [3].
As to `CCCOc1ccc(S(=O)(=O)N2C[C@@H](N3CCCC3)C[C@@H]2C(=O)NO)cc1`, the IC50 against Matrilysin is 8.7 µM; on Collagenase 3 [4] it was 0.001 µM; against Stromelysin-1 [1], 0.008 µM; on Interstitial collagenase, 0.31 µM; in data set [3] it was < 0.001 µM.
With `COCCOc1ccc(S(=O)(=O)N2C[C@@H](N3C(=O)CN(C)C3=O)C[C@@H]2C(=O)NO)cc1`, the IC50 worked out at 9.1 µM at Matrilysin; 0.026 µM against Stromelysin-1 [1]; 1.8 µM against Interstitial collagenase; 0.0044 µM on Collagenase 3 [2]; 0.001 µM in data set [3]. In addition, the “Time over 100ng/ml” value in the data set filed under Rattus norvegicus is 0 h.
As to `CCCN1CC(=O)N([C@H]2C[C@H](C(=O)NO)N(S(=O)(=O)c3ccc(OCCOC)cc3)C2)C1=O`, the IC50 was found to be 11 µM against Matrilysin; 0.002 µM at Collagenase 3 [4]; 0.03 µM on Stromelysin-1 [1]; 2.5 µM against Interstitial collagenase; 0.002 µM in [3].
Take `CCCN([C@H]1C[C@H](C(=O)NO)N(S(=O)(=O)c2ccc(OC)cc2)C1)S(C)(=O)=O`: the IC50 against Matrilysin was determined as 0.92 µM; at Collagenase 3 [4], 0.0008 µM; against Stromelysin-1 [1], 0.01 µM; against Interstitial collagenase, 0.033 µM; in [3] it was 0.0008 µM.
For `CCCN(C(=O)[C@H](C)O)[C@H]1C[C@H](C(=O)NO)N(S(=O)(=O)c2ccc(OC)cc2)C1`, the IC50 against Matrilysin amounted to 8.5 µM; at Collagenase 3 [4], 0.001 µM; against Stromelysin-1 [1], 0.002 µM; against Interstitial collagenase, 0.087 µM; in [3], 0.0007 µM.
For `COc1ccc(S(=O)(=O)N2C[C@@H](N)C[C@@H]2C(=O)NO)cc1`, in that order: 4.3 µM, 0.005 µM, 0.023 µM, 0.25 µM and 0.006 µM.
For `COc1ccc(S(=O)(=O)N[C@H]2C[C@H](C(=O)NO)N(S(=O)(=O)c3ccc(OC)cc3)C2)cc1`, in that order: 3 µM, 0.002 µM, 0.036 µM, 0.35 µM and 0.003 µM.
As for `C=CCN1CC(=O)N([C@H]2C[C@H](C(=O)NO)N(S(=O)(=O)c3ccc(OCCC)cc3)C2)C1=O`, the IC50 on Matrilysin came to 2.6 µM; at Collagenase 3 [4], 0.0004 µM; on Stromelysin-1 [1], 0.011 µM; against Interstitial collagenase it was 0.35 µM; in data set [3], 0.0008 µM.
In the case of `CCCN(C(=O)[C@@H](O)CCc1ccccc1)[C@H]1C[C@H](C(=O)NO)N(S(=O)(=O)c2ccc(OC)cc2)C1`, the IC50 is 0.012 µM against Stromelysin-1 [1], 0.26 µM against Interstitial collagenase, 0.0006 µM in [3] and 0.0005 µM against Collagenase 3 [5].
As to `COc1ccc(S(=O)(=O)N2C[C@@H](N(Cc3cccnc3)S(C)(=O)=O)C[C@@H]2C(=O)NO)cc1`, the concentration for half-maximal inhibition (IC50) against Matrilysin amounted to 2.7 µM; on Collagenase 3 [4], 0.001 µM; against Stromelysin-1 [1] it was 0.006 µM; against Interstitial collagenase it was 0.074 µM; in data set [3], 0.002 µM. Moreover, in the data set listed under Rattus norvegicus, the “Time over 100ng/ml” value came out at 0 h.
Turning to `CCCCOc1ccc(S(=O)(=O)N2C[C@@H](N3C(=O)CN(C)C3=O)C[C@@H]2C(=O)NO)cc1`, the IC50 at Stromelysin-1 [6] was found to be 0.002 µM; on Matrilysin it was 1.6 µM. In addition, the “Time over 100ng/ml” value in the data set listed under Rattus norvegicus came out at 0 h.
As to `CCCCOc1ccc(S(=O)(=O)N2C[C@@H](N3CCOCC3)C[C@@H]2C(=O)NO)cc1`, the IC50 was 5.4 µM on Matrilysin; 0.005 µM against Stromelysin-1 [1]; 0.92 µM against Interstitial collagenase; 0.0006 µM on Collagenase 3 [2]; 0.004 µM in data set [3]. Moreover, the half-life (in general, the time in which the quantity being followed falls by half) in data set [7] is 1.7 h; in data set [10], 0.4 h. Also, the bioavailability – broadly, dose-corrected exposure relative to a reference, in per cent – in [8] is 6%. Also, the clearance (commonly a measure of how efficiently the substance is removed, as volume per time) in [9] stood at 1.8 L/h/kg. Further, the “Time over 100ng/ml” value in the data set filed under Rattus norvegicus came out at 3.5 h. Also, the Vd in data set [11] turned out to be 0.408 L/kg.
As for `C=CCN1CC(=O)N([C@H]2C[C@H](C(=O)NO)N(S(=O)(=O)c3ccc(OCCOC)cc3)C2)C1=O`, the IC50 at Matrilysin is 11 µM; on Collagenase 3 [4], 0.002 µM; against Stromelysin-1 [1], 0.046 µM; against Interstitial collagenase it was 2.9 µM; in data set [3] it was 0.002 µM.
Regarding `CCCCOc1ccc(S(=O)(=O)N2C[C@@H](NS(C)(=O)=O)C[C@@H]2C(=O)NO)cc1`, the concentration for half-maximal inhibition (IC50) came out at 3.9 µM on Matrilysin, 0.0007 µM at Collagenase 3 [4], 1.3 µM at Interstitial collagenase and 0.0008 µM in data set [3].
For the molecule `CCCCOc1ccc(S(=O)(=O)N2C[C@@H](N3C(=O)NC(C)(C)C3=O)C[C@@H]2C(=O)NO)cc1`, the IC50 against Matrilysin was 0.45 µM; at Stromelysin-1 [1], 0.003 µM; at Interstitial collagenase it was 0.78 µM; against Collagenase 3 [2], < 0.0005 µM; in data set [3], 0.002 µM.
In the case of `C=CCN1CC(=O)N([C@H]2C[C@H](C(=O)NO)N(S(=O)(=O)c3ccc(OCCCC)cc3)C2)C1=O`, the IC50 on Matrilysin was determined as 1 µM; on Collagenase 3 [4], 0.0004 µM; against Stromelysin-1 [1] it was 0.007 µM; on Interstitial collagenase, 0.48 µM. The “Time over 100ng/ml” value in the data set filed under Rattus norvegicus is 4 h.
